Results taken from ChEMBL document CHEMBL2407062, “Synthesis and anticancer activities of 5,6,7-trimethoxy-N-phenyl(ethyl)-4-aminoquinazoline derivatives” (Eur J Med Chem, 2013).
Calls of active or inactive are those of the source. No cut-off for these calls is given here.

Legend:
Bcap37 [1] = experiment: Growth inhibition of human Bcap37 cells at 10 uM after 72 hrs by MTT assay relative to control; assay type: functional; settings: for inhibition of growth at 10 µM: Homo sapiens, Bcap37, 72 h, read-out: GI
Outline: (§1)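 Cells in RPMI 1640 with 10% heat-inactivated FBS, 37 °C, 5% CO2. Seeded at 2 × 10³ cells per well. Compounds dissolved in DMSO, diluted in medium, tested at 1–100 μM for 72 h; 0.1% DMSO control. MTT read-out, absorbance at 595 nm. Mean ± SD of triplicate experiments. IC50 taken from the dose–response curve.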

Bcap37 [2] = experiment: Growth inhibition of human Bcap37 cells at 1 uM after 72 hrs by MTT assay relative to control; assay type: functional; settings: for inhibition of growth at 1 µM: Homo sapiens, Bcap37, 72 h, read-out: GI; outline: as §1
BGC-823 [3] = experiment: Growth inhibition of human BGC823 cells at 10 uM after 72 hrs by MTT assay relative to control; assay type: functional; settings: BGC-823, 72 h, read-out: GI; outline: as §1
BGC-823 [4] = experiment: Growth inhibition of human BGC823 cells at 1 uM after 72 hrs by MTT assay relative to control; assay type: functional; settings: BGC-823, 72 h, read-out: GI; outline: as §1
PC-3 [5] = experiment: Growth inhibition of human PC3 cells at 1 uM after 72 hrs by MTT assay relative to control; assay type: functional; settings: for inhibition of growth at 1 µM: Homo sapiens, PC-3, 72 h, read-out: GI; outline: as §1
PC-3 [6] = experiment: Growth inhibition of human PC3 cells at 10 uM after 72 hrs by MTT assay relative to control; assay type: functional; settings: for inhibition of growth at 10 µM: Homo sapiens, PC-3, 72 h, read-out: GI; outline: as §1
[7] = molecular target: T1, Mitogen-activated protein kinase; ERK1/ERK2 (Homo sapiens) (UniProt P27361+P28482); experiment: Inhibition of EGF-induced ERK1/2 phosphorylation in human PC3 cells at 1.28 uM incubated for 60 mins prior to EGF-treatment measured after 10 mins by Western blotting analysis; assay type: cell-based; settings: PC-3
Outline: (§2)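 PC3 cells grown 36–48 h in RPMI 1640 with 10% FBS at 37 °C, then serum-starved 24 h. Treated with compound for 60 min, then EGF 10 ng/mL for 10 min; quenched on ice. Cells washed with cold PBS and lysed in NP-40/SDS buffer with Na3VO4 and NaF. Run on 10% SDS-PAGE, PVDF blot probed for pERK1/2 with actin as loading control, ECL detection.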

[8] = molecular target: T1, Mitogen-activated protein kinase; ERK1/ERK2 (Homo sapiens); experiment: Inhibition of EGF-induced ERK1/2 phosphorylation in human PC3 cells at 10 uM incubated for 60 mins prior to EGF-treatment measured after 10 mins by Western blotting analysis; assay type: cell-based; settings: PC-3; outline: as §2
Bcap37 [9] = experiment: Growth inhibition of human Bcap37 cells after 72 hrs by MTT assay; assay type: functional, cell-based; settings: Bcap37, 72 h; outline: as §1
BGC-823 [10] = experiment: Growth inhibition of human BGC823 cells after 72 hrs by MTT assay; assay type: functional, cell-based; settings: BGC-823, 72 h; outline: as §1
PC-3 [11] = experiment: Growth inhibition of human PC3 cells after 72 hrs by MTT assay; assay type: functional, cell-based; settings: PC-3, 72 h; outline: as §1
[12] = molecular target: T1, Mitogen-activated protein kinase; ERK1/ERK2 (Homo sapiens); experiment: Inhibition of EGF-induced ERK1/2 phosphorylation in human PC3 cells at 5.12 uM incubated for 60 mins prior to EGF-treatment measured after 10 mins by Western blotting analysis; assay type: cell-based; settings: PC-3; outline: as §2

T1 sequence (P27361 whole entry, looked up): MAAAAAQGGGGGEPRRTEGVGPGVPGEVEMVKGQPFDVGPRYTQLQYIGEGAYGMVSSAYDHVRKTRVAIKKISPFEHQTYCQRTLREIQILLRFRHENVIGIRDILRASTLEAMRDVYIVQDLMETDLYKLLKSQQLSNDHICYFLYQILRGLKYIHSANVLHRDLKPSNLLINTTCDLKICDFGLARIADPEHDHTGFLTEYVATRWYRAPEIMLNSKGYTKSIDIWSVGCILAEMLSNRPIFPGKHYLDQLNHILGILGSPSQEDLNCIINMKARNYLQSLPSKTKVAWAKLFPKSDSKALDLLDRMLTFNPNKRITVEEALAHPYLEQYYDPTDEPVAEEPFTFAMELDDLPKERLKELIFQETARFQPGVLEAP
T1 sequence (P28482 whole entry, looked up): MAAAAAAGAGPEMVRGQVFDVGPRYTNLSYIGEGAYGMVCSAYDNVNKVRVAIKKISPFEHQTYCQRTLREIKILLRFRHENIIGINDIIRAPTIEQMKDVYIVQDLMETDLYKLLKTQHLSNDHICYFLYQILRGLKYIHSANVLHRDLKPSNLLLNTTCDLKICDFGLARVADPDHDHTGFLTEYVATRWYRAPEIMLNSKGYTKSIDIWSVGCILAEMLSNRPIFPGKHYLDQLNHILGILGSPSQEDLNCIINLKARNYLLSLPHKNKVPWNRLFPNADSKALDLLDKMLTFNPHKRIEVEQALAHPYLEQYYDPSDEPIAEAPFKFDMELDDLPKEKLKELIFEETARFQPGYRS

| SMILES | inhibition of growth at 10 µM (Bcap37 [1]) [%] | inhibition of growth at 1 µM (Bcap37 [2]) [%] | inhibition of growth at 10 µM (BGC-823 [3]) [%] | inhibition of growth at 1 µM (BGC-823 [4]) [%] | inhibition of growth at 1 µM (PC-3 [5]) [%] | inhibition of growth at 10 µM (PC-3 [6]) [%] | inhibition [8] | other results |
| --- | --- | --- | --- | --- | --- | --- | --- | --- |
| COc1cc2ncnc(Nc3cccc(C(F)(F)F)c3)c2c(OC)c1OC | 23.5 | 21 | 24.3 | 1 | 14.9 | 46.6 | Active | inhibition [7]: Active |
| COc1cc2ncnc(Nc3cccc(Br)c3)c2cc1OC | 43.4 | 19.8 | 32.6 | 9.3 | 21.5 | 62.8 | – | IC50 (Bcap37 [9]): 15.7 µM; IC50 (BGC-823 [10]): 14.4 µM; IC50 (PC-3 [11]): 8.3 µM |
| COc1cc(Nc2ncnc3cc(OC)c(OC)c(OC)c23)c(C(=O)O)cc1OC | 53.7 | 40.9 | 34.3 | 13.2 | 12.5 | 40.4 | – | – |
| COc1cc2ncnc(Nc3cccc(F)c3)c2c(OC)c1OC.Cl | 13.5 | 7 | – | – | 14.9 | – | – | growth inhibition (GI) (PC-3 [6]): 38.9% |
| COc1cc2ncnc(NCCc3cccc(F)c3)c2c(OC)c1OC | 45.8 | 2.1 | 58.9 | 40.8 | 35.6 | 61.7 | – | – |
| COc1cc2ncnc(Nc3cccc(F)c3)c2c(OC)c1OC [listing 1 of 2 here] | – | – | – | – | – | – | Active | inhibition [12]: Active |
| COc1cc2ncnc(Nc3ccc(Br)cc3Cl)c2c(OC)c1OC | 18.6 | 8.7 | – | – | -8.4 | 49.7 | – | – |
| COc1cc2ncnc(Nc3c(C)cc(C)cc3Br)c2c(OC)c1OC | – | – | 11.4 | 0.6 | 9.7 | 19.8 | – | – |
| COc1cc2ncnc(Nc3cc(C(F)(F)F)ccc3Br)c2c(OC)c1OC | – | – | 23.2 | 2.1 | -3.9 | 25.3 | – | – |
| COc1cc2ncnc(Nc3cccc(Cl)c3)c2c(OC)c1OC.Cl | 17.5 | 11 | 23.9 | 5.9 | – | – | – | growth inhibition (GI) (PC-3 [5]): 16.9%; growth inhibition (GI) (PC-3 [6]): 28.8% |
| COc1cc2ncnc(Nc3ccc(Cl)cc3)c2c(OC)c1OC | 26.4 | 22.2 | 43 | 15.5 | 6.3 | 31.3 | – | – |
| COc1cc2ncnc(Nc3cc(F)ccc3Br)c2c(OC)c1OC | 18.9 | 10.5 | 60.7 | 12.4 | 12.8 | 34.7 | – | – |
| COc1cc2ncnc(Nc3cccc(C(F)(F)F)c3F)c2c(OC)c1OC | 69.3 | 11.3 | 41.9 | 3.9 | 9.2 | 42.7 | – | – |
| COc1cc2ncnc(Nc3ccccc3[N+](=O)[O-])c2c(OC)c1OC | 15.4 | -8.3 | – | – | 11.3 | 25.5 | – | – |
| COc1cc2ncnc(Nc3ccc(Br)cc3)c2c(OC)c1OC | 26.1 | 10.4 | 32.6 | 13.8 | 1 | 22.2 | Active | – |
| COc1cc2ncnc(Nc3cc(C(F)(F)F)ccc3F)c2c(OC)c1OC | 27.6 | 14.4 | – | – | 7.6 | 29.2 | Active | – |
| COc1cc2ncnc(Nc3cccc([N+](=O)[O-])c3)c2c(OC)c1OC | 50 | 31.6 | 16.3 | 9 | 14.5 | 26.4 | – | – |
| COc1cc2ncnc(Nc3ccc(F)cc3)c2c(OC)c1OC | 10.8 | 7.8 | – | – | 3.1 | 9.1 | Active | inhibition [12]: Active |
| COc1cc2ncnc(Nc3c(F)cc(F)cc3Br)c2c(OC)c1OC | 2.2 | 4.3 | 68.4 | 38.5 | 8.1 | 43 | – | – |
| COc1cc2ncnc(Nc3ccc(C(F)(F)F)cc3)c2c(OC)c1OC | 32.3 | 8.6 | 17.4 | 2.4 | 7.4 | 29 | Active | inhibition [7]: Active |
| COc1cc2ncnc(Nc3ccc([N+](=O)[O-])cc3)c2c(OC)c1OC | -16.3 | -12 | – | – | 7.9 | 24.9 | – | – |
| COc1cc2ncnc(Nc3cccc(Cl)c3)c2c(OC)c1OC [listing 1 of 2 here] | – | – | – | – | – | – | – | growth inhibition (GI) (Bcap37 [1]): 28.8%; growth inhibition (GI) (Bcap37 [2]): 14.1%; growth inhibition (GI) (PC-3 [5]): -4.5%; growth inhibition (GI) (PC-3 [6]): 11.9% |
| COc1cc2ncnc(Nc3ccc(C)cc3)c2c(OC)c1OC | 11.1 | 7.3 | 19.3 | 1.2 | 23.8 | 45.6 | Active | inhibition [12]: Active |
| COc1cc2ncnc(Nc3ccc(O)cc3)c2c(OC)c1OC | 3.3 | -7.5 | – | – | 9.3 | 24.6 | Active | – |
| COc1cc2ncnc(Nc3ccccc3F)c2c(OC)c1OC | – | – | – | – | 0.9 | 24 | Active | – |
| COc1cc2ncnc(Nc3cc(I)ccc3C(=O)O)c2c(OC)c1OC | 20.7 | 19.4 | 51.9 | 42.2 | 14.1 | 22.6 | – | – |
| COc1cc2ncnc(Nc3cccc(F)c3)c2c(OC)c1OC [listing 2 of 2 here] | – | – | – | – | – | 21.5 | – | growth inhibition (GI) (PC-3 [5]): 14.7% |
| COc1cc2ncnc(Nc3cccc(Cl)c3)c2c(OC)c1OC [listing 2 of 2 here] | – | – | – | – | – | – | Active | – |
